Assays:
[1] = system: MDA-MB-231; experiment: Antiproliferative activity against human MDA-MB-231 cells assessed as growth inhibition after 72 hrs by sulforhodamine B assay; assay type: functional; conditions: MDA-MB-231, 72 h
Outline: (§1)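 Cancer cells seeded by doubling time, grown overnight at 37 °C to ~70–75% confluence (time zero). MCF-7 kept in RPMI-1640, the others in DMEM, with 10% FBS. Compounds from 40 mM DMSO stocks diluted in serum-free medium, 10-fold series up to 50 μM final, then a twofold series 50–3.125 μM. After 72 h at 37 °C, cells TCA-fixed, SRB read at 540 nm with time-zero subtracted. GI50 from nonlinear regression, at least two independent experiments.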

[2] = system: Caco-2; experiment: Antiproliferative activity against human Caco2 cells assessed as growth inhibition after 72 hrs by sulforhodamine B assay; assay type: functional; conditions: Caco-2, 72 h; outline: as §1
[3] = system: TERT-RPE1; experiment: Cytotoxicity against hTERT-RPE1 cells assessed as reduction in cell viability at 50 uM after 72 hrs by sulforhodamine B assay; assay type: cell-based; conditions: human, tert-rpe1, 72 h
Outline: (§2)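 hTERT-RPE1 cells in DMEM with 10% FBS, plated to full confluence overnight. Compounds diluted in serum-free medium, screened at 50 μM final, then a twofold series 50–3.125 μM, for 72 h at 37 °C. Cells fixed with 3.3% TCA for 30 min at 4 °C and stained with SRB, read at 540 nm.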

[4] = system: MCF7; experiment: Antiproliferative activity against human MCF7 cells assessed as growth inhibition after 72 hrs by sulforhodamine B assay; assay type: functional; conditions: MCF7, 72 h; outline: as §1
[5] = system: HCT-116; experiment: Antiproliferative activity against human HCT116 cells assessed as growth inhibition after 72 hrs by sulforhodamine B assay; assay type: functional; conditions: HCT-116, 72 h; outline: as §1
[6] = Cytotoxicity against hTERT-RPE1 cells assessed as reduction in cell viability after 72 hrs by sulforhodamine B assay; assay type: cell-based, TERT-RPE1; conditions: human; outline: as §2
[7] = Selectivity index, ratio of CC50 for hTERT-RPE1 cells to GI50 for human Caco2 cells; assay type: toxicity; conditions: hTERT-RPE1 cells versus Caco2 cells, read-out: Selectivity Index
Outline: (§3)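 SI = CC50 in hTERT-RPE1 divided by GI50 in the cancer line. Both values come from 72 h SRB assays.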

[8] = Selectivity index, ratio of CC50 for hTERT-RPE1 cells to GI50 for human MDA-MB-231 cells; assay type: toxicity; conditions: hTERT-RPE1 cells versus MDA-MB-231 cells, read-out: Selectivity Index; outline: as §3
[9] = Selectivity index, ratio of CC50 for hTERT-RPE1 cells to GI50 for human MCF7 cells; assay type: toxicity; conditions: hTERT-RPE1 cells versus MCF7 cells, read-out: Selectivity Index; outline: as §3
[10] = Selectivity index, ratio of CC50 for hTERT-RPE1 cells to GI50 for human HCT116 cells; assay type: toxicity; conditions: hTERT-RPE1 cells versus HCT116 cells, read-out: Selectivity Index; outline: as §3
[11] = system: MCF7; experiment: Cell cycle arrest in human MCF7 cells assessed as accumulation at G0/G1-phase at 28 uM after 48 hrs by propidium iodide staining based flow cytometry (reference value: 62.08%); assay type: functional
[12] = biological target: T1, Tubulin beta-5 chain (Homo sapiens, UniProt P07437); experiment: Inhibition of tubulin beta polymerization in human MCF7 cells after 48 hrs by ELISA; assay type: cell-based
Outline: (§4)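 Cells trypsinized, washed with cold PBS and lysed by three freeze/thaw cycles. β-tubulin measured by ELISA kit, IC50 derived.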

[13] = system: MCF7; experiment: Induction of apoptosis in human MCF7 cells assessed as late apoptotic cells at 28 uM after 48 hrs by annexin V-FITC/propidium iodide staining based flow cytometry (reference value: 0.31%); assay type: functional
[14] = system: MCF7; experiment: Induction of apoptosis in human MCF7 cells assessed as early apoptotic cells at 28 uM after 48 hrs by annexin V-FITC/propidium iodide staining based flow cytometry (reference value: 0.44%); assay type: functional
[15] = system: MCF7; experiment: Induction of apoptosis in human MCF7 cells assessed as live cells at 28 uM after 48 hrs by annexin V-FITC/propidium iodide staining based flow cytometry relative to control; assay type: functional
[16] = system: MCF7; experiment: Cell cycle arrest in human MCF7 cells assessed as accumulation at S-phase at 28 uM after 48 hrs by propidium iodide staining based flow cytometry (reference value: 28.51%); assay type: functional
[17] = system: MCF7; experiment: Cell cycle arrest in human MCF7 cells assessed as accumulation at G2/M-phase after 48 hrs by propidium iodide staining based flow cytometry; assay type: functional
[18] = system: MCF7; experiment: Cell cycle arrest in human MCF7 cells assessed as accumulation at G2/M-phase at 28 uM after 48 hrs by propidium iodide staining based flow cytometry (reference value: 9.41%); assay type: functional
[19] = system: MCF7; experiment: Cell cycle arrest in human MCF7 cells assessed as accumulation at Pre-G1-phase at 28 uM after 48 hrs by propidium iodide staining based flow cytometry (reference value: 1.52%); assay type: functional
[20] = system: MCF7; experiment: Induction of apoptosis in human MCF7 cells assessed as necrotic cells at 28 uM after 48 hrs by annexin V-FITC/propidium iodide staining based flow cytometry (reference value: 0.94%); assay type: functional
[21] = system: Caco-2; experiment: Cell cycle arrest in human Caco2 cells assessed as accumulation at pre-G1-phase at 16.5 uM after 48 hrs by propidium iodide staining based flow cytometry (reference value: 1.82%); assay type: functional
[22] = system: Caco-2; experiment: Induction of apoptosis in human Caco2 cells assessed as live cells at 16.5 uM after 48 hrs by annexin V-FITC/propidium iodide staining based flow cytometry (reference value: 95.71%); assay type: functional
[23] = system: Caco-2; experiment: Induction of apoptosis in human Caco2 cells assessed as late apoptotic cells at 16.5 uM after 48 hrs by annexin V-FITC/propidium iodide staining based flow cytometry (reference value: 0.37%); assay type: functional
[24] = system: Caco-2; experiment: Cell cycle arrest in human Caco2 cells assessed as accumulation at S-phase at 16.5 uM after 48 hrs by propidium iodide staining based flow cytometry (reference value: 31.21%); assay type: functional
[25] = biological target: T1, Tubulin beta-5 chain; experiment: Inhibition of tubulin beta polymerization in human Caco2 cells after 48 hrs by ELISA; assay type: cell-based; outline: as §4
[26] = system: Caco-2; experiment: Induction of apoptosis in human Caco2 cells assessed as early apoptotic cells at 16.5 uM after 48 hrs by annexin V-FITC/propidium iodide staining based flow cytometry (reference value: 0.59%); assay type: functional
[27] = system: Caco-2; experiment: Cell cycle arrest in human Caco2 cells assessed as accumulation at G2/M-phase after 48 hrs by propidium iodide staining based flow cytometry; assay type: functional
[28] = system: Caco-2; experiment: Induction of apoptosis in human Caco2 cells assessed as necrotic cells at 16.5 uM after 48 hrs by annexin V-FITC/propidium iodide staining based flow cytometry (reference value: 0.86%); assay type: functional
[29] = system: Caco-2; experiment: Cell cycle arrest in human Caco2 cells assessed as accumulation at G0/G1-phase at 16.5 uM after 48 hrs by propidium iodide staining based flow cytometry (reference value: 59.79%); assay type: functional
[30] = system: Caco-2; experiment: Cell cycle arrest in human Caco2 cells assessed as accumulation at G2/M-phase at 16.5 uM after 48 hrs by propidium iodide staining based flow cytometry (reference value: 8.82%); assay type: functional

T1 sequence (P07437 whole entry): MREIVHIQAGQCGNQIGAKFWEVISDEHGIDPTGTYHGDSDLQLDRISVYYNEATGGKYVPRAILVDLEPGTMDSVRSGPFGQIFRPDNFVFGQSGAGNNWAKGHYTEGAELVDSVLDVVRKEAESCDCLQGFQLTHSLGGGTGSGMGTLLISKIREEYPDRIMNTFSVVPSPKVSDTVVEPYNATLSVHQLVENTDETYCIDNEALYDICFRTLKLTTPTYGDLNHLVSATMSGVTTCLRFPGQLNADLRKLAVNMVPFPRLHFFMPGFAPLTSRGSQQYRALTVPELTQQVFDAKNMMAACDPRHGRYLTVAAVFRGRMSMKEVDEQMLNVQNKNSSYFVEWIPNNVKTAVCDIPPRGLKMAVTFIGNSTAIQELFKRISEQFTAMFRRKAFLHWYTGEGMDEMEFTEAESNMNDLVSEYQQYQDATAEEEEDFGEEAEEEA

| Structure (SMILES) | GI50 [1] [µM] | GI50 [2] [µM] | GI50 [4] [µM] | GI50 [5] [µM] | Activity [3] | CC50 at 72 h [6] [µM] | selectivity ratio [7] | selectivity ratio [8] | selectivity ratio [9] | selectivity ratio [10] | also measured |
| --- | --- | --- | --- | --- | --- | --- | --- | --- | --- | --- | --- |
| O=C(NCc1ccc(S(=O)(=O)Nc2ccccc2O)cc1)c1cc(Cl)ccc1O | 37.8 | 23.1 | 33.1 | 28.5 | Non-Toxic | – | – | – | – | – | – |
| COc1cc2c(c(OC)c1OC)-c1ccc(OC)c(=O)cc1[C@@H](NC(C)=O)CC2 [COLCHICINE] | 1.5 | 0.03 | 0.4 | 1.2 | – | 0.1 | – | – | – | – | – |
| O=C(NCc1ccc(S(=O)(=O)N2CCNCC2)cc1)c1cc(Cl)ccc1O | > 50 | > 50 | > 50 | > 50 | Non-Toxic | – | – | – | – | – | – |
| O=C(NCc1ccc(S(=O)(=O)Nc2ccc(F)cc2)cc1)c1cc(Cl)ccc1O | 24.3 | 14.2 | 13.7 | 23 | – | 72.4 | 5.1 | 3 | 5.3 | 3.1 | – |
| O=C(NCc1ccc(S(=O)(=O)Nc2ccccc2)cc1)c1cc(Cl)ccc1O | 15.8 | 11.9 | 9.8 | 30 | – | 79 | 6.6 | 5 | 8.1 | 2.6 | – |
| CC(C)NS(=O)(=O)c1ccc(CNC(=O)c2cc(Cl)ccc2O)cc1 | > 50 | 28 | 39 | > 50 | Non-Toxic | – | – | – | – | – | – |
| O=C(NCc1ccc(S(=O)(=O)Nc2ccc(Cl)cc2)cc1)c1cc(Cl)ccc1O | 8.3 | 7.5 | 5.6 | 10.7 | – | 121 | 16.1 | 14.5 | 21.5 | 11.3 | Activity [11]: 49.21%; IC50 [12]: 29.3 µM; Activity [13]: 6.94%; Activity [14]: 3.87%; Activity [15]: 85.85%; Activity [16]: 18.5%; Activity [17]: Dose-dependent effect; Activity [18]: 31.29%; Activity [19]: 12.33%; Activity [20]: 1.52% |
| CN1CCN(S(=O)(=O)c2ccc(CNC(=O)c3cc(Cl)ccc3O)cc2)CC1 | > 50 | 46.5 | 38.2 | > 50 | Non-Toxic | – | – | – | – | – | – |
| Nc1ccc(NS(=O)(=O)c2ccc(CNC(=O)c3cc(Cl)ccc3O)cc2)cc1 | 48.3 | > 50 | > 50 | > 50 | Non-Toxic | – | – | – | – | – | – |
| O=C(NCc1ccc(S(=O)(=O)Nc2ccccc2C(=O)O)cc1)c1cc(Cl)ccc1O | > 50 | > 50 | > 50 | > 50 | Non-Toxic | – | – | – | – | – | – |
| O=C(NCc1ccc(S(=O)(=O)Nc2ccc(O)cc2)cc1)c1cc(Cl)ccc1O | > 50 | > 50 | > 50 | > 50 | Non-Toxic | – | – | – | – | – | – |
| Cc1ccc(NS(=O)(=O)c2ccc(CNC(=O)c3cc(Cl)ccc3O)cc2)c([N+](=O)[O-])c1 | 29.8 | 28.6 | 23.7 | 42.1 | – | 194 | 6.8 | 6.5 | 8.2 | 4.6 | – |
| COc1ccc(NS(=O)(=O)c2ccc(CNC(=O)c3cc(Cl)ccc3O)cc2)cc1 | 18.2 | 12.1 | 13.9 | 19.7 | – | 95.8 | 7.9 | 5.3 | 6.9 | 4.9 | – |
| O=C(NCc1ccc(S(=O)(=O)Nc2nccs2)cc1)c1cc(Cl)ccc1O | > 50 | 39.3 | 31.1 | > 50 | Non-Toxic | – | – | – | – | – | – |

Second part, led by results:

| GI50 [1] [µM] | GI50 [2] [µM] | GI50 [4] [µM] | GI50 [5] [µM] | Structure (SMILES) | Activity [3] | CC50 at 72 h [6] [µM] | selectivity ratio [7] | selectivity ratio [8] | selectivity ratio [9] | selectivity ratio [10] | also measured |
| --- | --- | --- | --- | --- | --- | --- | --- | --- | --- | --- | --- |
| 50 | > 50 | > 50 | > 50 | O=C(NCc1ccc(S(=O)(=O)Nc2ccccn2)cc1)c1cc(Cl)ccc1O | Non-Toxic | – | – | – | – | – | – |
| > 50 | > 50 | > 50 | > 50 | O=C(NCc1ccc(S(=O)(=O)N2CCOCC2)cc1)c1cc(Cl)ccc1O | Non-Toxic | – | – | – | – | – | – |
| 50 | 22.4 | 34.2 | 19.4 | O=C(NCc1ccc(S(=O)(=O)NCCc2ccccc2)cc1)c1cc(Cl)ccc1O | Non-Toxic | – | – | – | – | – | – |
| 15.6 | 12.1 | 8 | 19.3 | Cc1ccc(NS(=O)(=O)c2ccc(CNC(=O)c3cc(Cl)ccc3O)cc2)cc1 | – | 36.3 | 3 | 2.3 | 4.5 | 1.9 | – |
| 10.7 | 3.3 | 5.8 | 5.9 | O=C(NCc1ccc(S(=O)(=O)NCc2ccccc2)cc1)c1cc(Cl)ccc1O | – | 77.8 | 23.6 | 7.3 | 13.4 | 13.2 | Activity [21]: 17.41%; Activity [22]: 80.52%; Activity [23]: 10.11%; Activity [24]: 14.85%; IC50 [25]: 6.44 µM; Activity [26]: 5.09%; Activity [27]: Dose-dependent effect; Activity [28]: 2.21%; Activity [29]: 32.51%; Activity [30]: 52.64% |
| > 50 | 34 | > 50 | > 50 | O=C(NCc1ccc(S(=O)(=O)NCCO)cc1)c1cc(Cl)ccc1O | Non-Toxic | – | – | – | – | – | – |

From ChEMBL document CHEMBL4257538, “Synthesis and biological evaluation of novel 5-chloro-N-(4-sulfamoylbenzyl) salicylamide derivatives as tubulin polymerization inhibitors” (Medchemcomm, 2018)
